From ChEMBL document CHEMBL1158361, “Discovering novel quercetin-3-O-amino acid-esters as a new class of Src tyrosine kinase inhibitors” (Eur J Med Chem, 2009)

Tests used:
[1] = biological target: T1, Proto-oncogene tyrosine-protein kinase Src (Homo sapiens, UniProt P12931); assay: Inhibition of Src at 10 uM
Summary of the method: (§1)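 Wells were precoated with 20 μg/mL poly(Glu,Tyr)4:1 substrate, then given an 8 μM ATP solution (added concentration) and compound. Purified EGFR or Src in kinase buffer ran for 60 min at 37 °C, in triplicate, with 0.1% DMSO as negative control. Phosphotyrosine was detected with PY99, HRP anti-mouse IgG and o-phenylenediamine/H2O2 at A490. Inhibition % = [1 − A490/A490 control] × 100, and IC50 was taken from inhibition curves.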

[2] = biological target: T1, Proto-oncogene tyrosine-protein kinase Src; assay: Inhibition of Src; summary of the method: as §1
[3] = biological target: Epidermal growth factor receptor (Homo sapiens) (UniProt P00533); assay: Inhibition of EGFR at 10 uM; summary of the method: as §1
Chain of Epidermal growth factor receptor (Homo sapiens) (P00533 whole entry): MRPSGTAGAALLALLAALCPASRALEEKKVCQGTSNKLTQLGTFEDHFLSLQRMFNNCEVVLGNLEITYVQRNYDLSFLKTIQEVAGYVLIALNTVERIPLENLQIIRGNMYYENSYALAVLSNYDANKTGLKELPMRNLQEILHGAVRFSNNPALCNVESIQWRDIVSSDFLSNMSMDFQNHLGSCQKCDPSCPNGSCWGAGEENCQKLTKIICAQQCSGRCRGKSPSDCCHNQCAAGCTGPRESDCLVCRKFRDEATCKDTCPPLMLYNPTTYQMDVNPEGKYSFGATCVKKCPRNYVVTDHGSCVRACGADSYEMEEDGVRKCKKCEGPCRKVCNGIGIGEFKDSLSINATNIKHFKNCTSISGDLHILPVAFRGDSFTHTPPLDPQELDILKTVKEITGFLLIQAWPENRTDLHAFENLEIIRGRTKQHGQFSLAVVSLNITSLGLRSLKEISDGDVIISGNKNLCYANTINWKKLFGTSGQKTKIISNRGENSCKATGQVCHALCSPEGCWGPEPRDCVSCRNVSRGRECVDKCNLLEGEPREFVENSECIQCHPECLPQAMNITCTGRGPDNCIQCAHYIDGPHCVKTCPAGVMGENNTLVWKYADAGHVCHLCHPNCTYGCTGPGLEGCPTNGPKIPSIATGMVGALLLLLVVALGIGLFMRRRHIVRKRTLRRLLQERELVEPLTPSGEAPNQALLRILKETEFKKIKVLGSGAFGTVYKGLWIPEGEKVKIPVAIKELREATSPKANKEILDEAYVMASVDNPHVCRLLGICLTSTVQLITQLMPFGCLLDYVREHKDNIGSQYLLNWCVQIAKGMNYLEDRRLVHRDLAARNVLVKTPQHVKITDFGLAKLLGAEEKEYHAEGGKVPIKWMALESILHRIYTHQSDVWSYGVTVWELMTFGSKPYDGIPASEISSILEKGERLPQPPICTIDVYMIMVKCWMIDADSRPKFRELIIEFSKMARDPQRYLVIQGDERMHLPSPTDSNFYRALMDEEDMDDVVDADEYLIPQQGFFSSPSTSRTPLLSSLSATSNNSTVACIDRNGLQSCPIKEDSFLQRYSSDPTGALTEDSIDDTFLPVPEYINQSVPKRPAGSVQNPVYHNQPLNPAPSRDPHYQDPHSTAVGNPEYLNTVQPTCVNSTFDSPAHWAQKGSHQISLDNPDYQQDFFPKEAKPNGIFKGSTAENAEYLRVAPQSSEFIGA

T1 sequence (P12931 2-536 limits assumed): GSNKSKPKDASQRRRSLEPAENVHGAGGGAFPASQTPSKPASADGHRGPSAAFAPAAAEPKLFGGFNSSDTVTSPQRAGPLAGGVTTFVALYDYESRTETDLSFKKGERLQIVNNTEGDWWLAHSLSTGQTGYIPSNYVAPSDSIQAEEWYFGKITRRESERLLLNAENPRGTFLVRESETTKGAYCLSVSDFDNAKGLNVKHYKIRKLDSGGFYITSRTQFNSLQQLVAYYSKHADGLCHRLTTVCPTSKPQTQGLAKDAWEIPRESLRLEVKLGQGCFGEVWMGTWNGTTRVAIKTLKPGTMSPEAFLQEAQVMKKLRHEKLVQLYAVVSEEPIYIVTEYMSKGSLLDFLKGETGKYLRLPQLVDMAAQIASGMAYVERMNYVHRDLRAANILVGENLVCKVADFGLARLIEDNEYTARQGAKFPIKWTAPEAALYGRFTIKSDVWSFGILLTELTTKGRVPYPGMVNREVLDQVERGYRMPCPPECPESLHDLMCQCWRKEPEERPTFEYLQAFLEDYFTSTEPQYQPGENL

SMILES: CC(=O)N[C@@H](Cc1ccccc1)C(=O)Oc1c(-c2ccc(O)c(O)c2)oc2cc(O)cc(O)c2c1=O
- inhibition [1]: 60.5%
- IC50 [2]: 5.9 µM
- inhibition [3]: 20.9%

SMILES: C[C@H](NC(=O)OC(C)(C)C)C(=O)Oc1c(-c2ccc(O)c(O)c2)oc2cc(O)cc(O)c2c1=O
- inhibition [1]: 51.4%
- IC50 [2]: 6.5 µM
- inhibition [3]: 35.9%

SMILES: CC(C)(C)OC(=O)N[C@@H](Cc1c[nH]c2ccccc12)C(=O)Oc1c(-c2ccc(O)c(O)c2)oc2cc(O)cc(O)c2c1=O
- inhibition [1]: 44.4%
- inhibition [3]: 15.6%

SMILES: CC(C)C[C@H](NC(=O)OC(C)(C)C)C(=O)Oc1c(-c2ccc(O)c(O)c2)oc2cc(O)cc(O)c2c1=O
- inhibition [1]: 55.4%
- IC50 [2]: 4.2 µM
- inhibition [3]: 30.4%

SMILES: CC(C)(C)OC(=O)N[C@@H](CC(N)=O)C(=O)Oc1c(-c2ccc(O)c(O)c2)oc2cc(O)cc(O)c2c1=O
- inhibition [1]: 50.8%
- IC50 [2]: 9.9 µM
- inhibition [3]: 23.8%

SMILES: C[C@H](O)[C@@H](NC(=O)OC(C)(C)C)C(=O)Oc1c(-c2ccc(O)c(O)c2)oc2cc(O)cc(O)c2c1=O
- inhibition [1]: 71%
- IC50 [2]: 4.9 µM
- inhibition [3]: 34.6%

SMILES: CC(C)(C)n1nc(-c2ccc(Cl)cc2)c2c(N)ncnc21
- inhibition [1]: 99%

SMILES: CC(=O)N1CCC[C@H]1C(=O)Oc1c(-c2ccc(O)c(O)c2)oc2cc(O)cc(O)c2c1=O
- inhibition [1]: 24.3%
- inhibition [3]: 21%

SMILES: CC(C)(C)OC(=O)N1CCC[C@H]1C(=O)Oc1c(-c2ccc(O)c(O)c2)oc2cc(O)cc(O)c2c1=O
- inhibition [1]: 27.7%
- inhibition [3]: 19.3%

SMILES: CC(=O)N[C@@H](CC(C)C)C(=O)Oc1c(-c2ccc(O)c(O)c2)oc2cc(O)cc(O)c2c1=O
- inhibition [1]: 39%
- inhibition [3]: 25.9%

SMILES: CC(C)(C)OC(=O)N[C@@H](Cc1ccccc1)C(=O)Oc1c(-c2ccc(O)c(O)c2)oc2cc(O)cc(O)c2c1=O
- inhibition [1]: 40.9%
- inhibition [3]: 35.9%

SMILES: CC(C)[C@H](NC(=O)OC(C)(C)C)C(=O)Oc1c(-c2ccc(O)c(O)c2)oc2cc(O)cc(O)c2c1=O
- inhibition [1]: 52.5%
- IC50 [2]: 7.4 µM
- inhibition [3]: 21%

SMILES: CC(C)[C@@H](NC(=O)OC(C)(C)C)C(=O)Oc1c(-c2ccc(O)c(O)c2)oc2cc(O)cc(O)c2c1=O
- inhibition [1]: 40.7%
- inhibition [3]: 22.3%

SMILES: C[C@@H](O)[C@H](NC(=O)OC(C)(C)C)C(=O)Oc1c(-c2ccc(O)c(O)c2)oc2cc(O)cc(O)c2c1=O
- inhibition [1]: 76.1%
- IC50 [2]: 3.5 µM
- inhibition [3]: 36.8%

SMILES: O=c1c(O)c(-c2ccc(O)c(O)c2)oc2cc(O)cc(O)c12 [QUERCETIN]
- IC50 [2]: 15 µM

SMILES: CC(C)C[C@@H](NC(=O)OC(C)(C)C)C(=O)Oc1c(-c2ccc(O)c(O)c2)oc2cc(O)cc(O)c2c1=O
- inhibition [1]: 44.5%
- inhibition [3]: 29.2%

SMILES: CC(C)(C)OC(=O)NCC(=O)Oc1c(-c2ccc(O)c(O)c2)oc2cc(O)cc(O)c2c1=O
- inhibition [1]: 76.2%
- IC50 [2]: 3.3 µM
- inhibition [3]: 43.2%

SMILES: COc1cc2ncnc(Nc3ccc(OCc4ccccc4)cc3)c2cc1OC
- inhibition [3]: 97.2%
